Laboratory results as given in ChEMBL document CHEMBL1154334, “Effect of the structure of adenosine mimic of bisubstrate-analog inhibitors on their activity towards basophilic protein kinases” (Bioorg Med Chem Lett, 2009).
Where a SMILES comes first, the peptide text is derived from it. [ ]: non-standard residue; d: D form. The star is where a group is joined. X1 = Nc1nccc(-c2ccc(C(=O)*)s2)n1; Ahx = NCCCCCC(=O)O

Legend:
[1] = molecular target: cAMP-dependent protein kinase catalytic subunit alpha (Homo sapiens, UniProt P17612); assay: Inhibition of PKACalpha in presence of 100 uM ATP
Outline: (§1)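 Kinetic phosphorylation assays with PKA catalytic subunit (PKAc) or PKB catalytic subunit (PKBc) at fixed ATP. ATP Km values taken as 20 for PKAc and 100 for PKBc.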

[2] = molecular target: RAC-gamma serine/threonine-protein kinase (Homo sapiens, UniProt Q9Y243); assay: Inhibition of PKBgamma in presence of 100 uM ATP; outline: as §1
[3] = molecular target: Rho-associated protein kinase 2 (Homo sapiens, UniProt O75116); assay: Displacement of ARC583 from ROCK2
Sequence of Rho-associated protein kinase 2 (O75116 whole entry): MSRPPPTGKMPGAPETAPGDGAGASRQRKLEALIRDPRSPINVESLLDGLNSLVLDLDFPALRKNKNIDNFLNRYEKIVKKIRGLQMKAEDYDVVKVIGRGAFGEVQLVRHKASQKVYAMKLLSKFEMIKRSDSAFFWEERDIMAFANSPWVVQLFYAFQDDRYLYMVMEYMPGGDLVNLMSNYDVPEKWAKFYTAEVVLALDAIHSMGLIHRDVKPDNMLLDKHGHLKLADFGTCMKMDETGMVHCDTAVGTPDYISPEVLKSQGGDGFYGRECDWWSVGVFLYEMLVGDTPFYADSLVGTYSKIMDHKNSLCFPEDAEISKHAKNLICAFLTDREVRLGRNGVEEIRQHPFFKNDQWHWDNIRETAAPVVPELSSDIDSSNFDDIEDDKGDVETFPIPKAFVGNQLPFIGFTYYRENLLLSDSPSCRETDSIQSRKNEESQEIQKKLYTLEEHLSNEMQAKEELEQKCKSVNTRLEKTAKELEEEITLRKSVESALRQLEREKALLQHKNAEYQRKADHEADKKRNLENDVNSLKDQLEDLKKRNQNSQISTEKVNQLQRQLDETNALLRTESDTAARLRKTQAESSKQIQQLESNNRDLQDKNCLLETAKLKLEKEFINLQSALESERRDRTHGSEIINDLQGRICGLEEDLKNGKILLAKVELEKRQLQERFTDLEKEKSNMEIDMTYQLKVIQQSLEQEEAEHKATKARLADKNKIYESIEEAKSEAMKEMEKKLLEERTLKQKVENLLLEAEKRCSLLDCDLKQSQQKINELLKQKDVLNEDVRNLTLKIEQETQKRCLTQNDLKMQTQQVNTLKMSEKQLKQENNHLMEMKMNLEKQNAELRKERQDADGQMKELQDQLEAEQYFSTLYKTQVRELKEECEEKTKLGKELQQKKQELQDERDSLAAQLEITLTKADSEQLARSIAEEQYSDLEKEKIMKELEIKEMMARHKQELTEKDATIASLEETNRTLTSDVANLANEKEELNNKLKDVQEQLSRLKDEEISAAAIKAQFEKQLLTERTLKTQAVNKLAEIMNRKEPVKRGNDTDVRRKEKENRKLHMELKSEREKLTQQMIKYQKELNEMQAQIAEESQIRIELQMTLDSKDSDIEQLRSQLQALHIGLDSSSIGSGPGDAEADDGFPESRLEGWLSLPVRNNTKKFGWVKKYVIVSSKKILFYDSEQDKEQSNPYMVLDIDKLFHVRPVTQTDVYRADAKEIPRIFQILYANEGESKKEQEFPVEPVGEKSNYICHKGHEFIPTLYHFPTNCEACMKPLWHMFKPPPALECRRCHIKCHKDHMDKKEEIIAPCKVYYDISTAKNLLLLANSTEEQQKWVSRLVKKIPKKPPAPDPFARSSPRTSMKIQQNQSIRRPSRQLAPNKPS

Sequence of RAC-gamma serine/threonine-protein kinase (Q9Y243 whole entry): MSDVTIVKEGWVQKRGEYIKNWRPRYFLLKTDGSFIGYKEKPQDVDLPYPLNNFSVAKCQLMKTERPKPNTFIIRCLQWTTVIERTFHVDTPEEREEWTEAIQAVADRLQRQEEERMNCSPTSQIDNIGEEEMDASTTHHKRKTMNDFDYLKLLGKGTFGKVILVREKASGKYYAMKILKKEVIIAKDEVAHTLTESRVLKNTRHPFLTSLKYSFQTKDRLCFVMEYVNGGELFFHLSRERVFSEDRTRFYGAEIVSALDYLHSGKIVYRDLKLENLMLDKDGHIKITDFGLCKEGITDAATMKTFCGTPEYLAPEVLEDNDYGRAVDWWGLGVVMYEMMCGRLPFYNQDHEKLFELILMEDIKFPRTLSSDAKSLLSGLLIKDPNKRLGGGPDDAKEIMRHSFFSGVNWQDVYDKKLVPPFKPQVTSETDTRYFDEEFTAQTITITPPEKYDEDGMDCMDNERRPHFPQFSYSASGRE

Row | SMILES | IC50 ([1]; read-out: IC50) [µM] | IC50 [2] [µM] | Kd [3] [nM] | IC50 [1]
1 | NCCCC[C@@H](NC(=O)CCCCCNC(=O)c1ccc(C(N)=O)cc1)C(=O)NCCCCCC(=O)N[C@H](CCCN=C(N)N)C(=O)N[C@H](CCCN=C(N)N)C(N)=O | 23 | 28 | 177 | –
2 | NCCCC[C@@H](NC(=O)CCCCCNC(=O)[C@H]1O[C@@H](n2cnc3c(N)ncnc32)[C@H](O)[C@@H]1O)C(=O)NCCCCCC(=O)N[C@H](CCCN=C(N)N)C(=O)N[C@H](CCCN=C(N)N)C(N)=O | – | – | < 3 | –
3 | CC(=O)NCCCCCC(=O)N[C@H](CCCCN)C(=O)NCCCCCC(=O)N[C@H](CCCNC(=N)N)C(=O)N[C@H](CCCNC(=N)N)C(N)=O | – | > 2000 | 123000 | Not Active
4 | NCCCC[C@@H](NC(=O)CCCCCNC(=O)c1cccc(-c2ccncc2)c1)C(=O)NCCCCCC(=O)N[C@H](CCCN=C(N)N)C(=O)N[C@H](CCCN=C(N)N)C(N)=O | 0.39 | 0.9 | 3.8 | –
5 | NCCCC[C@@H](NC(=O)CCCCCNC(=O)c1ccc(-c2ccnc(N)n2)s1)C(=O)NCCCCCC(=O)N[C@H](CCCN=C(N)N)C(=O)N[C@H](CCCN=C(N)N)C(=O)N[C@H](CCCN=C(N)N)C(=O)N[C@H](CCCN=C(N)N)C(=O)N[C@H](CCCN=C(N)N)C(=O)N[C@H](CCCN=C(N)N)C(N)=O ({X1-Ahx}-[dK][Ahx][dR][dR][dR][dR][dR][dR]-NH2) | – | 0.012 | – | –
6 | N=C(N)NCCC[C@@H](NC(=O)[C@@H](CCCNC(=N)N)NC(=O)CCCCCNC(=O)[C@@H](CCCCN)NC(=O)CCCCCNC(=O)Nc1ccc(C(N)=O)cc1)C(N)=O | 240 | 900 | 6100 | –
